Experimental data taken from ChEMBL document CHEMBL1125144, “5-[(Aminoalkyl)amino]imidazo[4,5,1-de]acridin-6-ones as a novel class of antineoplastic agents. Synthesis and biological activity” (J Med Chem, 1990).
Values joined by “and” are separate entries in the source; they are usually repeats but may differ in a detail not shown here. Identical values can stand only once.

What was measured:
P388 [1] = experiment: In vivo antitumor activity was determined against P 388 leukemia cells implanted (ip) in BDF1 mice at a dose of 50 mg/kg; type: functional, Mus musculus
Summary of the method: (§1)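 Groups of eight BDF1 mice received 10⁶ P388 cells ip on day 0. Control groups of 18 mice received saline. Read-out is T/C (%). T/C ≤85% is scored toxic and ≥125% significant activity. Some doses were repeated in an independent multidose assay.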

HeLa = experiment: In vitro cytotoxic activity against HeLaS3 cells in tissue culture was determined; type: functional, cell-based; conditions: Homo sapiens
Summary of the method: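 HeLa S3 cells grown in tissue culture. Read-out is the concentration giving 50% inhibition. Significant cytotoxicity is defined as 50% inhibition at <1 µg/mL. Values are the mean of three independent experiments.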

P388 [2] = experiment: In vivo antitumor activity was determined against P 388 leukemia cells implanted (ip) in BDF1 mice at a dose of 25 mg/kg; type: functional, Mus musculus; summary of the method: as §1
P388 [3] = experiment: In vivo antitumor activity was determined against P 388 leukemia cells implanted (ip) in BDF1 mice at a dose of 100 mg/kg; type: functional, Mus musculus; summary of the method: as §1
P388 [4] = experiment: In vivo antitumor activity was determined against P 388 leukemia cells implanted (ip) in BDF1 mice at a dose of 30 mg/kg; type: functional, Mus musculus; summary of the method: as §1
P388 [5] = experiment: In vivo antitumor activity was determined against P 388 leukemia cells implanted (ip) in BDF1 mice at a dose of 90 mg/kg; type: functional, Mus musculus; summary of the method: as §1
P388 [6] = experiment: In vivo antitumor activity was determined against P 388 leukemia cells implanted (ip) in BDF1 mice at a dose of 150 mg/kg; type: functional, Mus musculus; summary of the method: as §1
P388 [7] = experiment: In vivo antitumor activity was determined against P 388 leukemia cells implanted (ip) in BDF1 mice a dose of 75 mg/kg; type: functional, Mus musculus; summary of the method: as §1
P388 [8] = experiment: In vivo antitumor activity was determined against P 388 leukemia cells implanted (ip) in BDF1 mice at a dose of 60 mg/kg; type: functional, Mus musculus; summary of the method: as §1
P388 [9] = experiment: In vivo antitumor activity was determined against P 388 leukemia cells implanted (ip) in BDF1 mice at a dose of 75; type: functional, Mus musculus; summary of the method: as §1
P388 [10] = experiment: In vivo antitumor activity was determined against P 388 leukemia cells implanted (ip) in BDF1 mice at a dose of 75 mg/kg; type: functional, Mus musculus; summary of the method: as §1
P388 [11] = experiment: In vivo antitumor activity was determined against P 388 leukemia cells implanted (ip) in BDF1 mice at a dose of 175 mg/kg; type: functional, Mus musculus; summary of the method: as §1

Row | Structure (SMILES) | IC50 (HeLa) [µg/mL] | other results
1 | CN(C)CCNc1ccc([N+](=O)[O-])c2nc3ccccc3c(O)c12.Cl | 0.15 | T/C (P388 [1]): 185%; T/C (P388 [2]; 25 mg/kg): 160% and 166%
2 | CC(=O)Nc1ccc(NCCCN(C)C)c2c(O)c3ccccc3nc12.Cl.Cl | > 5 | –
3 | CN(C)CCCCCNc1ccc2ncn3c4ccccc4c(=O)c1c23.Cl.Cl | 0.5 | T/C (P388 [3]): 110%
4 | CN(C)CCCNc1ccc2nc(-c3ccccc3)n3c4ccccc4c(=O)c1c23.Cl.Cl | 0.28 | T/C (P388 [4]): 110%
5 | CCc1nc2ccc(NCCCN(C)C)c3c(=O)c4ccccc4n1c23.Cl.Cl | 0.25 | T/C (P388 [5]): 130%
6 | CN(C)CCNc1ccc(N)c2nc3ccccc3c(O)c12.Cl.Cl | 2.93 | T/C (P388 [3]): <85%
7 | CN(C)CCCNc1ccc(N)c2nc3ccccc3c(O)c12.Cl.Cl | 0.25 | T/C (P388 [2]): <85%
8 | CN(C)CCCCCNc1ccc(N)c2nc3ccccc3c(O)c12.Cl.Cl | 1.05 | –
9 | Cc1nc2ccc(NCCCN(C)C)c3c(=O)c4ccccc4n1c23.Cl.Cl | 0.11 | T/C (P388 [6]): 122%
10 | CC(=O)Nc1ccc(NCCN(C)C)c2c(O)c3ccccc3nc12.Cl.Cl | > 5 | T/C (P388 [7]): 137%
11 | CN(C)CCNc1ccc2nc(-c3ccccc3)n3c4ccccc4c(=O)c1c23.Cl.Cl | 0.43 | T/C (P388 [1]): 150%
12 | CN(C)CCCCCNc1ccc([N+](=O)[O-])c2nc3ccccc3c(O)c12.Cl | 0.13 | T/C (P388 [8]): 144%
13 | CN(C)CCCNc1ccc([N+](=O)[O-])c2nc3ccccc3c(O)c12.Cl | 0.04 | T/C (P388 [9]): 190%; T/C (P388 [3]): 189%
14 | CC(C)c1nc2ccc(NCCN(C)C)c3c(=O)c4ccccc4n1c23.Cl.Cl | 0.37 | T/C (P388 [6]): 166%
15 | CCCCCCCCc1nc2ccc(NCCN(C)C)c3c(=O)c4ccccc4n1c23.Cl.Cl | 0.2 | T/C (P388 [10]): <85%
16 | CCCc1nc2ccc(NCCN(C)C)c3c(=O)c4ccccc4n1c23.Cl.Cl | 0.2 | T/C (P388 [11]): 211% and 233%
17 | Cc1nc2ccc(NCCN(C)C)c3c(=O)c4ccccc4n1c23.Cl.Cl | 0.05 | T/C (P388 [1]; 50 mg/kg): 190% and 230%
18 | CN(C)CCNc1ccc2ncn3c4ccccc4c(=O)c1c23.Cl.Cl | 0.06 | T/C (P388 [2]; 25 mg/kg): 180% and 188%
19 | CCc1nc2ccc(NCCN(C)C)c3c(=O)c4ccccc4n1c23.Cl.Cl | 0.11 | T/C (P388 [3]): 200%
20 | CN(C)CCCNc1ccc2ncn3c4ccccc4c(=O)c1c23.Cl.Cl | 0.15 | T/C (P388 [3]; 100 mg/kg): 133% and 120%
